The full list was thinned out, with hits kept by preference.
STK33 inh: inhibitors of purified STK33 kinase, primary screen, biochemical, ADP-Glo luminescence, homogeneous, cell-free. 320,000 tested, 0.073% active. MBP phosphorylation. inhibition, % at 10 µM. Serine/threonine-protein kinase 33 (Homo sapiens), Q9BYT3;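 active means inhibition at or above 25%, using the most active replicate where run in duplicate; inactive means inhibition below 25%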
Dyrk1A ADPGlo: rat Dyrk1A kinase inhibitors, primary screen, biochemical, single point, plate reader; inhibition, % at 12.5 µM; AID 504441, 2011; 310,000 tested, 0.43% active; Dual specificity tyrosine-phosphorylation-regulated kinase 1A (Rattus norvegicus), Q63470; ADP-Glo luminescence, NFATc1 peptide; in the data active means inhibition above about 50%;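 further: plate controls were vehicle with enzyme for no effect and no enzyme for full effect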
CDK5 p35 inh: inhibitors of human CDK5/p35 kinase, primary screen, biochemical, single concentration. inhibition, % at 10 µM. 330,000 tested, 0.01% active. AID 488839, 2010. Recombinant CDK5/p35, ADP-Glo luminescence, 60 min;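 active means highest replicate inhibition of at least 50% and at least 75% of replicates reaching 50%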;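 further: plate controls were DMSO neutral control for no effect and GW8510 at 10 µM for full effect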
GSK3A inh: blockers of GSK3A enzyme activity – biochemical, luminescence, cell-free homogeneous, HTS, primary screen; Glycogen synthase kinase-3 alpha (Homo sapiens), P49840; GSK-3 alpha kinase, ADP-Glo luminescence, 60 min; inhibition, % at 10 µM; 320,000 tested, 0.1% active; AID 2650, 2010;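 active means more than half of replicates show inhibition above 20%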;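 further: GST-tagged GSK-3 alpha with peptide substrate and 25 µM ATP; 0% = DMSO neutral wells and 100% = GW8510 positive control wells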
GSK3B inh: human GSK3beta kinase inhibitors, primary screen, biochemical, cell-free homogeneous, HTS. AID 2097, 2009. 300,000 tested, 0.038% active. Glycogen synthase kinase-3 beta (Homo sapiens), P49841. GST-GSK3beta kinase, ADP-Glo luminescence, 60 min; hits give low values. activity score (negative = inhibition), % at 10 µM;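 active means more than half of replicate wells score below -50%, meaning over 50% inhibition versus plate controls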;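 further: 0% = median DMSO wells and -100% = median GW8510 positive control wells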
Target sequence (P49841 whole entry, looked up): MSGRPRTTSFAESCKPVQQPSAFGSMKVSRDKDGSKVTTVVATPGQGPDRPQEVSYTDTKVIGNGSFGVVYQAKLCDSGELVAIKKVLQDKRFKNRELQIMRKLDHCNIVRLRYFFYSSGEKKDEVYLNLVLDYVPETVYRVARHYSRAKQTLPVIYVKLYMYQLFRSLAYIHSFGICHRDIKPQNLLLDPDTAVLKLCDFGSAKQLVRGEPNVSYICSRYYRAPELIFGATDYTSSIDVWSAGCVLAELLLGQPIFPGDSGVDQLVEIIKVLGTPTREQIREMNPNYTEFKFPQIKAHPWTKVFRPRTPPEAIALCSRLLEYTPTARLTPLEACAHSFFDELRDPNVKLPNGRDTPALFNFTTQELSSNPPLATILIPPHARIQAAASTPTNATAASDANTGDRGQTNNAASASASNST
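Test system: GST-fused GSK3beta enzyme, cell-free | Quantity: 1.6 ng GST-GSK3beta enzyme per well | Reagent: 25 µM ATP with peptide substrate | Schedule: 60 min enzyme reaction, room temperature | Signal: Luminescent ADP-Glo measurement of ADP formed | Read-out basis: Score relative to plate controls | Control set: DMSO and 20 µM GW8510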
ADP-Glo artifact: ADP-Glo luciferase interference without Dyrk1A, dose response, artefact control for Dyrk1A inhibitor project, biochemical, luminescence, cherry-pick, set 02 | shares compounds with Dyrk1A ADPGlo | ADP-Glo luciferase artifact assay, no Dyrk1A | AC50, µM (titrated, usually from 12 µM), for the others: at the highest dose activity change, negative = inhibition | 1,300 tested, under 10 active | AID 588348, 2011;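 active means fitted half-maximal dose AC50 no more than ten times the top valid tested dose, with luminescence dropping as dose rises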
* = called active by the depositor; . = no result shown.

SMILES | STK33 inh | Dyrk1A ADPGlo | CDK5 p35 inh | GSK3A inh | GSK3B inh | ADP-Glo artifact
O=C(NC(=S)Nc1ccccn1)c1cccc([N+](=O)[O-])c1 | -1 | . | -2 | 1 | -3 | .
c1coc(CNc2nc(-c3cccs3)cs2)c1 | 4 | -9 | -2 | 2 | 1 | .
Cc1ccc(C(=O)c2coc3ccc(OCC(=O)O)cc23)cc1 | 3 | 70* | 0 | 89* | -72* | 10%
O=C1CN(C(=O)C2CCC(=O)N(CCc3ccc(Cl)cc3)C2)CCN1 (stereo unspecified) | -2 | 54* | 2 | 2 | 3 | 6%
Cc1[nH]nc2c1-c1nc3ccccc3nc1C(C)(C)C2 | 10 | 80* | 39 | 36 | -5 | 9%
O=C(Nc1ccccc1)[C@@H]1CC=C[C@@H]2CCN(Cc3ccccc3)C(=O)[C@@H]21 | 1 | 1 | -3 | -2 | -2 | .
CCOC(=O)C1CCCN(c2c(NCCc3cccc(C)c3)c(=O)c2=O)C1 (stereo unspecified) | -1 | -3 | 1 | -3 | 2 | .
COc1ccc2c(c1)c(=O)oc1c(C)c(OCc3cc(C(=O)O)oc3C)ccc12 | 3 | 51* | 4 | 16 | -4 | 8%
O=C(Nc1cccc(C(F)(F)F)c1)c1cncs1 | 0 | -4 | 2 | 4 | -1 | .
O=c1cc(-c2ccc(O)cc2)oc2c(O)c(O)c(O)c(O)c12 | 16 | 54* | 3 | 10 | . | 10%
CCn1cnc2scc(-c3ccc(OC)cc3)c2c1=O | 1 | 42 | 0 | -2 | 2 | .
O=C(Nc1nc(-c2ccncc2)cs1)c1ccco1 | 2 | 76* | 5 | 0 | 2 | 6%
CN(c1ccccc1)c1nc(N)c([N+](=O)[O-])c(NC2CCCCC2)n1 | -1 | -2 | 1 | 1 | 3 | .
Cc1noc(C)c1NC(=O)N(C)C[C@@H]1Oc2ccc(NC(=O)C3CCCCC3)cc2C(=O)N([C@@H](C)CO)C[C@H]1C | -2 | 4 | 0 | -1 | . | .
Cc1c(CN2CCCC(CO)(Cc3cccc(Cl)c3)C2)cnn1C (stereo unspecified) | 0 | . | 0 | -8 | 2 | .
COC1=CC(=O)c2c(ccc3ncnc(N)c23)C1=O | . | 51* | 4 | . | . | 14%
COc1ccc(NC(=O)CCCNC(=O)c2ccc(Cl)cc2)cc1S(=O)(=O)N1CCOCC1 | . | -1 | 0 | . | . | .
COc1ccc(-c2cc(=O)c3c(O)cc(O)cc3o2)cc1 | 0 | -1 | -2 | 0 | . | .
O=C(CNC(=O)c1ccc(Br)o1)Nc1cccc(S(=O)(=O)N2CCOCC2)c1 | -1 | 11 | -2 | -1 | 3 | .
Cn1c(C(=O)NCCN2CCOCC2)cc2c(=O)n(C)c3ccccc3c21 | 2 | 32 | 0 | 0 | 0 | .
O=C(c1ccccc1)c1ccc2ccccc2c1 | . | 5 | -1 | . | . | .
C=C1C(=O)O[C@@]23[C@H]1CC[C@@H](C)[C@@H]2CC[C@@]1(C)O[C@@H]31 | -2 | 0 | 1 | -1 | . | .
O=C(Nc1ncc2c(n1)-c1ccccc1CC2)c1ccc(Cl)cc1 | -1 | 59* | 2 | -2 | 0 | 8%
CC1CCC(NC(=O)c2cc(S(=O)(=O)N3CCCCC3)c[nH]2)CC1 (stereo unspecified) | -2 | 57* | 0 | 1 | 4 | 8%
COc1ccc(NC(=O)NN2CCN(C)CC2)cc1 | 0 | -6 | -1 | -2 | -3 | .
SMILES | STK33 inh | Dyrk1A ADPGlo | CDK5 p35 inh | GSK3A inh | GSK3B inh | ADP-Glo artifact
Cc1ccccc1/C=N/Nc1ncnc2nc[nH]c12 | 8 | 63* | 22 | 54* | -36 | 8%
CC(C)(C)C(=O)Nc1nc(-c2ccc3c(c2)OCO3)cs1 | 1 | 17 | . | 2 | -2 | .
Nc1cc2ccncc2c2ccccc12 | 19 | 73* | 5 | 1 | -2 | 9%
COc1ccc(-c2cnnc(N/N=C/c3ccc(O)c(O)c3)n2)cc1 | 3 | 68* | -1 | 1 | 2 | 8%
COc1ccc(C(=O)N(Cc2nc(-c3ccc(C)cc3)no2)C(C)C)cc1OC | 1 | 61* | 1 | -3 | 0 | 8%
COc1ccccc1C1C(C#N)=C(N)N(N(C)C)C2=C1C(=O)CC(C)(C)C2 (stereo unspecified) | 1 | 8 | 1 | 2 | -1 | .
O=C(O)COc1ccc(/C=C/c2nc3ccc([N+](=O)[O-])cc3s2)cc1 | 21 | 87* | 1 | -2 | 0 | 8%
O=C1C=C(N2CCOCC2)c2ccccc2C1=O | 5 | 56* | 3 | -3 | 4 | 9%
O=c1c2c(O)cc(O)cc2oc2ccc(O)c(O[C@@H]3O[C@H](CO)[C@@H](O)[C@H](O)[C@H]3O[C@H]3O[C@H](CO)[C@@H](O)[C@H](O)[C@H]3O)c12 | 4 | 79* | 3 | 19 | . | 10%
CC(C)(C)NC(=O)C(=O)NC(=O)c1c(F)cccc1Cl | -1 | 63* | 0 | -1 | -3 | 9%
COc1c(O)cc2oc(-c3ccc(O)cc3)cc(=O)c2c1O | 7 | 30 | 10 | 6 | -3 | .
Cc1nc2c(ccc3nc(NC(=O)Cc4ccccc4)sc32)s1 | 15 | 68* | 1 | 5 | -7 | 6%
COc1ccc2c(Cl)c(C(=O)N/N=C/c3ccc4c(c3)OCO4)sc2c1 | -2 | 12 | -1 | 2 | 1 | .
O=C(Nc1nc2c(Cl)ccc(Cl)c2s1)C1CC1 | 0 | 9 | 1 | 1 | 5 | .
CC(=O)NC12CC3CC(C1)CC(C(=O)Nc1nc4ccc(F)cc4s1)(C3)C2 | 2 | 79* | -2 | -2 | 1 | 7%
CC(C)Cn1nc(NC(=O)c2cccs2)c2cc3ccccc3nc21 | -1 | 14 | 2 | -8 | -8 | .
O=c1oc2c(-c3cccc(F)c3)cc(O)cc2s1 | 2 | 65* | -1 | 2 | -2 | 10%
Cc1cc(NC(=O)CCC(=O)N(Cc2ccccc2)C2(C(=O)NC3CCCCC3)CCCC2)no1 | -3 | -3 | 0 | 0 | 7 | .
COc1cccc(C(=O)c2sc(NC(C)C)nc2N)c1 | 2 | 53* | 55* | 94* | -93* | 7%
O=C(NNC(=O)c1ccccc1O)c1cccc(Br)c1 | 1 | . | 0 | -1 | 0 | .
C=CCn1c(SCC(=O)Nc2nc3ccccc3s2)nc(O)c(CC)c1=O | 1 | 51* | -1 | 0 | 3 | 6%

Bioassay records from PubChem BioAssay.
